Source: ChEMBL document CHEMBL1151744, “New analgesics synthetically derived from the paracetamol metabolite N-(4-hydroxyphenyl)-(5Z,8Z,11Z,14Z)-icosatetra-5,8,11,14-enamide” (J Med Chem, 2008)
Active and inactive are the calls of the source. No cut-off for these calls is given here.

What was measured:
[1] = target: T1, Cannabinoid receptor 1 (Homo sapiens, UniProt P21554); test: Displacement of [3H]CP-55940 from human recombinant CB1 receptor expressed in HEK293 cells; type: cell-based
Outline: (§1)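 Membranes were from HEK-293 cells overexpressing human CB1 or CB2, with [3H]CP-55,940 as radioligand (Kd 0.18 nM CB1, 0.31 nM CB2). Test compound (1 nM-10 µM) was incubated 90 min at 30 °C. Displaced radioligand was counted by scintillation. Ki came from IC50 via Cheng-Prusoff, with triplicate points; single-concentration screens were run in duplicate.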

[2] = target: T2, Cannabinoid receptor 2 (Homo sapiens, UniProt P34972); test: Displacement of [3H]CP-55940 from human recombinant CB2 receptor expressed in HEK293 cells; type: cell-based; outline: as §1
T2 sequence (P34972 whole entry): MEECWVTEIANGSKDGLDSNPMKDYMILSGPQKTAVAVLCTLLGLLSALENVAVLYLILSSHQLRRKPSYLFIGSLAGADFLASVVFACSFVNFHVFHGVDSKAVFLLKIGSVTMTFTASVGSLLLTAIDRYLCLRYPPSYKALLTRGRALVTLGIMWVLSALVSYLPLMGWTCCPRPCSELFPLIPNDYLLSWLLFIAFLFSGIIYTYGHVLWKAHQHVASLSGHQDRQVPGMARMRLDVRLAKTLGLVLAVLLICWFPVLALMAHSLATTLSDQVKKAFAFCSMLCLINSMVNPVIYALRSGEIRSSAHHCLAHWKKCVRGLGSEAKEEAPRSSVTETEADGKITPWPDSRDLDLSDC

[3] = target: T3, Fatty-acid amide hydrolase 1 (Rattus norvegicus) (UniProt P97612); test: Inhibition of FAAH in rat brain membrane assessed as [14C]anandamide hydrolysis at 50 uM by scintillation counting; type: cell membranes
T3 sequence (whole entry): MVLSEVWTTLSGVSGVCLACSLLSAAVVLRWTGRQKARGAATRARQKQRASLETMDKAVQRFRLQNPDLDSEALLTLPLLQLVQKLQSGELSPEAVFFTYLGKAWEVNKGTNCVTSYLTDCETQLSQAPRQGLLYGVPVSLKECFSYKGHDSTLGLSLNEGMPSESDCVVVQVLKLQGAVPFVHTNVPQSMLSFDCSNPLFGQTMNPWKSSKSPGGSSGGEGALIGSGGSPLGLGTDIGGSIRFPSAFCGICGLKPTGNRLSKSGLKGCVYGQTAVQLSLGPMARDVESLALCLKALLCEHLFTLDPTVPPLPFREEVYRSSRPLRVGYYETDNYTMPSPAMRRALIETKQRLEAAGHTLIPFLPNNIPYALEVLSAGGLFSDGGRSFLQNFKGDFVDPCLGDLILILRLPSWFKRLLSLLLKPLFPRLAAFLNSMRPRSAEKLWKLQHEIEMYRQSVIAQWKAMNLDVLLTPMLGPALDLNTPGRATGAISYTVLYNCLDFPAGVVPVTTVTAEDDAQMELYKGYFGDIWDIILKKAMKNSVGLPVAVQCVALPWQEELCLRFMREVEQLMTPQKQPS
Outline: (§2)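 Enzyme source was a rat brain membrane pellet resuspended in 50 mM Tris-HCl, pH 9.0, 70 µg protein per assay. It was incubated with compound (10 or 50 µM) and [14C]anandamide (10000 cpm) for 30 min at 37 °C. After CHCl3/MeOH (1:1) extraction, [14C]ethanolamine in the aqueous phase was counted by scintillation. Points were run in duplicate.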

[4] = target: T3, Fatty-acid amide hydrolase 1 (Rattus norvegicus); test: Inhibition of FAAH in rat brain membrane assessed as [14C]anandamide hydrolysis at 10 uM by scintillation counting; type: cell membranes; outline: as §2
[5] = target: T4, Prostaglandin G/H synthase 1 (Ovis aries) (UniProt P05979); test: Inhibition of ovine cyclooxygenase 1 assessed as prostaglandin F2alpha level at 10 uM by enzyme immunoassay relative to control
T4 sequence (whole entry): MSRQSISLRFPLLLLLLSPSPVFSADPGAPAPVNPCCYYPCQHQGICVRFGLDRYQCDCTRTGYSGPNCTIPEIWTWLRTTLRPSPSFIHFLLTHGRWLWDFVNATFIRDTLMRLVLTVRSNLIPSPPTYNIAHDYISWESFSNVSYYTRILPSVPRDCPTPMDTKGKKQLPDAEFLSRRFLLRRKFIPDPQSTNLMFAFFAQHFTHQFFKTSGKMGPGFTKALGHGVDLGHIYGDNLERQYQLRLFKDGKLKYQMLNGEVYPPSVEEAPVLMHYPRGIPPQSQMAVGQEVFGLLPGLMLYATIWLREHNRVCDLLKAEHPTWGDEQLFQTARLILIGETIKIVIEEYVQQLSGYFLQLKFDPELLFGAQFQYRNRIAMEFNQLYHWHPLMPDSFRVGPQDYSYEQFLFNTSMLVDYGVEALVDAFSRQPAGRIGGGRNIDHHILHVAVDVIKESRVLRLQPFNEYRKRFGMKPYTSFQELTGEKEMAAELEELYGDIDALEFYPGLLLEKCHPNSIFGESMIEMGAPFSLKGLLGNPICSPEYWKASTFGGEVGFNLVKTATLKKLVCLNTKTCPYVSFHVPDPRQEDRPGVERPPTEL
Outline: (§3)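 Isolated ovine COX-1 or human recombinant COX-2 was incubated with compound at 1 or 10 µM for 10 min at 37 °C. Buffer was 0.1 M Tris-HCl pH 8.0 with 5 mM EDTA and 2 mM phenol. PGH2 formed was reduced to PGF2α with stannous chloride for quantification. Ketoprofen (10 µM) served as reference; values are means of four experiments.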

[6] = target: T5, Prostaglandin G/H synthase 2 (Homo sapiens) (UniProt P35354); test: Inhibition of human recombinant cyclooxygenase 2 assessed as prostaglandin F2alpha level at 10 uM by enzyme immunoassay relative to control; outline: as §3
T5 sequence (whole entry): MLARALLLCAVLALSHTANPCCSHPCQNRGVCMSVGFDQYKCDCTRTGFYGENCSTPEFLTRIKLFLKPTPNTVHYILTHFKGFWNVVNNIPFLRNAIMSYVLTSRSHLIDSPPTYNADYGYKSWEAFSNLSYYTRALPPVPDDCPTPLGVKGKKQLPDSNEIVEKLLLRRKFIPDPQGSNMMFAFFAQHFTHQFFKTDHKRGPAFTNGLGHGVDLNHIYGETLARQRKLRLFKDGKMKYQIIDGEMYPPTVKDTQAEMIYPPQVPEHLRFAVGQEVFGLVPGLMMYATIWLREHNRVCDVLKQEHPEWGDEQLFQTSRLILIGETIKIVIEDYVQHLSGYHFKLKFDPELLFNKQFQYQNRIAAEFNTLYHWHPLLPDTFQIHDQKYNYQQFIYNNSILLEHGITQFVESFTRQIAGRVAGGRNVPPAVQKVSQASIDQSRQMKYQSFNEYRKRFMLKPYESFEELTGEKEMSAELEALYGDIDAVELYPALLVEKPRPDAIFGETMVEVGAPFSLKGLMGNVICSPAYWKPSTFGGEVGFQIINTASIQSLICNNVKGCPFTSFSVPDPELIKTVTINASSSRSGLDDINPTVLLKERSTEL

[7] = tested on: Mus musculus; test: Antinociceptive activity against formalin-induced nociceptive behavior in C57BL/6 mouse assessed as mean licking time at 200 mg/kg, ip administered 15 mins prior to formalin challenge measured upto 10 mins relative to control; type: functional; settings: route intraperitoneal
Outline: (§4)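 C57BL/6 mice (n = 6-8 per group) were habituated 15-20 min in an observation chamber with mirrors, then given the compound ip at 6 µL/g in PBS/DMSO. Formalin (5%, 20 µL) went into the dorsal left hind paw 15 min later. Licking of the injected paw was summed over 0-10 min (phase 1) and 15-45 min (phase 2) and expressed as % of the vehicle control. Groups were compared by t test.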

[8] = tested on: Mus musculus; test: Antinociceptive activity against formalin-induced nociceptive behavior in C57BL/6 mouse assessed as mean licking time at 200 mg/kg, ip administered 15 mins prior to formalin challenge measured after 15 to 45 mins relative to control; type: functional; settings: route intraperitoneal; outline: as §4
[9] = target: T1, Cannabinoid receptor 1; test: Displacement of [3H]CP-55940 from human recombinant CB1 receptor expressed in HEK293 cells at 10 uM; type: cell-based
[10] = target: T2, Cannabinoid receptor 2; test: Displacement of [3H]CP-55940 from human recombinant CB2 receptor expressed in HEK293 cells at 10 uM; type: cell-based
[11] = target: Prostaglandin G/H synthase 1 (Homo sapiens, UniProt P23219); test: Inhibition of cyclooxygenase 1 in human whole blood assessed as thromboxane B2 level; type: tissue-based
Sequence of Prostaglandin G/H synthase 1 (P23219 whole entry): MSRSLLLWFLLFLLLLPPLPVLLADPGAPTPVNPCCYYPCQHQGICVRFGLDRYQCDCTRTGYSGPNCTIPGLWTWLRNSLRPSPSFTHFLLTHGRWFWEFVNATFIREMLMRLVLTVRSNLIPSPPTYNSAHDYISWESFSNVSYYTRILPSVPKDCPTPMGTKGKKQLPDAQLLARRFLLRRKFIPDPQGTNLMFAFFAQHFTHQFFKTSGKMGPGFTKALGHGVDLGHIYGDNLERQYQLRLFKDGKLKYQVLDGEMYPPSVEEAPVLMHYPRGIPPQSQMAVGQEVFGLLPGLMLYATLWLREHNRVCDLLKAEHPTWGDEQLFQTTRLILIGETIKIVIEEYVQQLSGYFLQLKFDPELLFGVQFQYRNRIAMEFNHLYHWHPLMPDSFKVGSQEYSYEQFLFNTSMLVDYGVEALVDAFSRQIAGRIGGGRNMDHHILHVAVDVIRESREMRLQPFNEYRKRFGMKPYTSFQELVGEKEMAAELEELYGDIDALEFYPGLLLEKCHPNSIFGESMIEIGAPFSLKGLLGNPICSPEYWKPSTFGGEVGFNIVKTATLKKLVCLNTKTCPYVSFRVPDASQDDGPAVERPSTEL
Outline: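 Fresh whole blood came from a healthy volunteer free of NSAIDs for 2 weeks. 1 mL aliquots received test agent in DMSO and were left to clot for 1 h at 37 °C. Serum TXB2 was measured by GC-MS/MS, in quadruplicate.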

[12] = target: T4, Prostaglandin G/H synthase 1 (Ovis aries); test: Inhibition of ovine cyclooxygenase 1 assessed as prostaglandin F2alpha level at 1 uM by enzyme immunoassay relative to control; outline: as §3
[13] = target: T5, Prostaglandin G/H synthase 2 (Homo sapiens); test: Inhibition of human recombinant cyclooxygenase 2 assessed as prostaglandin F2alpha level at 1 uM by enzyme immunoassay relative to control; outline: as §3
[14] = species: Mus musculus; test: Toxicity in C57BL/6 mouse assessed as loss of locomotor behavior; type: organism-based; settings: in vivo
[15] = tested on: Mus musculus; test: Antinociceptive activity against formalin-induced nociceptive behavior in C57BL/6 mouse assessed as mean licking time at 5 mg/kg, ip administered 15 mins prior to formalin challenge measured upto 10 mins relative to control; type: functional; settings: route intraperitoneal; outline: as §4
[16] = tested on: Mus musculus; test: Antinociceptive activity against formalin-induced nociceptive behavior in C57BL/6 mouse assessed as mean licking time at 10 mg/kg, ip administered 15 mins prior to formalin challenge measured upto 10 mins relative to control; type: functional; settings: route intraperitoneal; outline: as §4
[17] = tested on: Mus musculus; test: Antinociceptive activity against formalin-induced nociceptive behavior in C57BL/6 mouse assessed as mean licking time at 50 mg/kg, ip administered 15 mins prior to formalin challenge measured upto 10 mins relative to control; type: functional; settings: route intraperitoneal; outline: as §4
[18] = tested on: Mus musculus; test: Antinociceptive activity against formalin-induced nociceptive behavior in C57BL/6 mouse assessed as mean licking time at 5 mg/kg, ip administered 15 mins prior to formalin challenge measured after 15 to 45 mins relative to control; type: functional; settings: route intraperitoneal; outline: as §4
[19] = tested on: Mus musculus; test: Antinociceptive activity against formalin-induced nociceptive behavior in C57BL/6 mouse assessed as mean licking time at 10 mg/kg, ip administered 15 mins prior to formalin challenge measured after 15 to 45 mins relative to control; type: functional; settings: route intraperitoneal; outline: as §4
[20] = tested on: Mus musculus; test: Antinociceptive activity against formalin-induced nociceptive behavior in C57BL/6 mouse assessed as mean licking time at 50 mg/kg, ip administered 15 mins prior to formalin challenge measured after 15 to 45 mins relative to control; type: functional; settings: route intraperitoneal; outline: as §4
[21] = target: T6, Prostaglandin G/H synthase 2 (Homo sapiens, UniProt P35354); test: Inhibition of cyclooxygenase 2 in human whole blood assessed as prostaglandin E2 level
T6 sequence (P35354 whole entry): T5 sequence (whole entry)

[22] = tested on: Mus musculus; test: Antinociceptive activity against formalin-induced nociceptive behavior in C57BL/6 mouse assessed as mean licking time at 27.5 mg/kg, ip administered 15 mins prior to formalin challenge measured after 15 to 45 mins relative to control; type: functional; settings: route intraperitoneal; outline: as §4
[23] = tested on: Mus musculus; test: Antinociceptive activity against formalin-induced nociceptive behavior in C57BL/6 mouse assessed as mean licking time at 55 mg/kg, ip administered 15 mins prior to formalin challenge measured after 15 to 45 mins relative to control; type: functional; settings: route intraperitoneal; outline: as §4
[24] = tested on: Mus musculus; test: Antinociceptive activity against formalin-induced nociceptive behavior in C57BL/6 mouse assessed as mean licking time at 275 mg/kg, ip administered 15 mins prior to formalin challenge measured after 15 to 45 mins relative to control; type: functional; settings: route intraperitoneal; outline: as §4
[25] = tested on: Mus musculus; test: Antinociceptive activity against formalin-induced nociceptive behavior in C57BL/6 mouse assessed as mean licking time lat 27.5 mg/kg, ip administered 15 mins prior to formalin challenge measured upto 10 mins relative to control; type: functional; settings: route intraperitoneal; outline: as §4
[26] = tested on: Mus musculus; test: Antinociceptive activity against formalin-induced nociceptive behavior in C57BL/6 mouse assessed as mean licking time at 55 mg/kg, ip administered 15 mins prior to formalin challenge measured upto 10 mins relative to control; type: functional; settings: route intraperitoneal; outline: as §4
[27] = tested on: Mus musculus; test: Antinociceptive activity against formalin-induced nociceptive behavior in C57BL/6 mouse assessed as mean licking time at 275 mg/kg, ip administered 15 mins prior to formalin challenge measured upto 10 mins relative to control; type: functional; settings: route intraperitoneal; outline: as §4
[28] = target: T5, Prostaglandin G/H synthase 2 (Homo sapiens); test: Inhibition of cyclooxygenase 2 in human whole blood assessed as prostaglandin E2 level
[29] = tested on: Mus musculus; test: Toxicity in C57BL/6 mouse assessed as loss of locomotor behavior at 325 mg/kg; type: organism-based; set-up: dose 325 mg/kg; settings: in vivo

T1 sequence (P21554 whole entry): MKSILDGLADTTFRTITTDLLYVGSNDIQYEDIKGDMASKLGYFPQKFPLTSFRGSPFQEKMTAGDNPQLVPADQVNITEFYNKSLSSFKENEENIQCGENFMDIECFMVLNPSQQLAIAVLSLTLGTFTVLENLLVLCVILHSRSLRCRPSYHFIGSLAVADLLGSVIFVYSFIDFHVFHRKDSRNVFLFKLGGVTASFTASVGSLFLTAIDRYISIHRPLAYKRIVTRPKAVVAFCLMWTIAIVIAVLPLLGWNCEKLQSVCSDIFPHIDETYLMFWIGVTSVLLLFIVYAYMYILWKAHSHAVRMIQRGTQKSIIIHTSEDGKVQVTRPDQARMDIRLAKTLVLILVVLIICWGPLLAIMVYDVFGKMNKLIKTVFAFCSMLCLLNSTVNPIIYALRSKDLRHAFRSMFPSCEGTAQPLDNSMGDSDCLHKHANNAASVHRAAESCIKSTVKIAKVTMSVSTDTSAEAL

SMILES | Ki [1] [nM] | Ki [2] [nM] | inhibition [3] [%] | inhibition [4] [%] | Activity [9] [%] | Activity [10] [%] | Activity [11] | other results
CCCCC/C=C\C/C=C\C/C=C\C/C=C\CCCC(=O)Nc1ccc2[nH]ncc2c1 | 300 | 1000 | 2 | 1 | – | – | – | –
CCCCC/C=C\C/C=C\C/C=C\C/C=C\CCCC(=O)Nc1ccc(O)cc1 | 1500 | 1300 | 55 | 15 | – | – | – | –
CCCCC/C=C\C/C=C\C/C=C\C/C=C\CCCC(=O)Nc1ccc(O)c(OC)c1 | 1400 | 1000 | 62 | 23 | – | – | – | –
CC(C(=O)O)c1cccc(C(=O)c2ccccc2)c1 (stereo not drawn) | – | – | – | – | – | – | – | inhibition [5]: 16%; inhibition [6]: 41%
CC(=O)Nc1ccc(O)cc1 [ACETAMINOPHEN] | – | – | 22 | – | 13 | 15 | Active | Activity [7]: 100%; Activity [8]: 47%
CC(=O)Nc1ccc2[nH]ncc2c1 | – | – | 4 | – | 1 | 12 | inactive | inhibition [12]: 97%; inhibition [5]: 92%; inhibition [13]: 80%; Activity [14]: Non-toxic; Activity [15]: 105%; Activity [16]: 142%; Activity [17]: 29%; Activity [18]: 94%; Activity [19]: 73%; Activity [20]: 38%; inhibition [6]: 70%; IC50 [21]: 107000 nM
CC(=O)NCc1ccc(O)cc1 | – | – | 4 | – | 5 | 7 | inactive | Activity [22]: 97%; Activity [23]: 71%; Activity [24]: 37%; Activity [14]: Non-toxic; Activity [25]: 227%; Activity [26]: 128%; Activity [27]: 50%; Activity [28]: inactive
CCCCC/C=C\C/C=C\C/C=C\C/C=C\CCCC(=O)NCc1ccc(O)cc1 | 200 | 100 | 88 | 56 | – | – | – | –
COc1cc(NC(C)=O)ccc1O | – | – | 8 | – | 16 | 22 | – | IC50 [11]: 234000 nM; Activity [29]: Toxic; IC50 [21]: 138000 nM
